High-throughput results from PubChem.
This is a sample that favours compounds with a hit; in the whole collection about 3.8% have one here.
NS3 helicase inh: blocks Hepatitis C virus NS3 helicase unwinding. NS3 helicase DNA unwinding, Cy5 molecular beacon fluorescence. inhibition, % at 10.9 µM. 290,000 compounds, 0.56% hits;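 active = inhibition above the mean of all tested compounds plus 3 SD, set per campaign, cut at about 35% in these data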;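 also: 0% = DMSO wells and 100% = thioflavine S control wells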
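System: Hepatitis C virus NS3 helicase domain fragment enzyme | Reagent: Annealed dual-labelled DNA beacon duplex, ATP-started | Compound dosing: 10.9 µM single point, 0.8% DMSO | Incubation: 1 h reaction at 25 °C, ATP-initiated | Technique: Cy5 fluorescence | Evaluation: Percent inhibition from t60/t0 fluorescence ratio | Benchmarks: Low DMSO, high thioflavine S at 110 µM | Replication: Singlicate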
HSP90 inh: HSP90 refolding inhibition in rabbit reticulocyte lysate; luciferase refolding luminescence, 3 h; 290,000 compounds, 0.91% hits; inhibition, % at 5.6 µM;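 active = inhibition above the screen-wide mean plus 3 SD, computed separately per campaign, cut at about 16% in these data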;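 also: 0% = DMSO wells and 100% = 60 µM geldanamycin wells; inhibitors lower the luminescence because luciferase stays unfolded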
HSF-1 act: increases HSF-1 driven luciferase reporter signal; NIH3T3-HGL HSF-1 luciferase reporter, MG132, 8 h; 100% = twice DMSO control signal; 300,000 compounds, 1.7% hits; activation, % at 9 µM; AID 504408;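 active = mean replicate activation of at least 50% with a set share of replicates each reaching 50%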;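 also: 0% = median of the neutral control wells and 100% = twice that signal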
Lipid droplet: modulators of hepatic lipid droplet formation. AID 1656. inhibition, % at 6.5 µM. AML12 mouse hepatocytes, oleate lipid droplets, BODIPY imaging. 240,000 compounds, 0.4% hits;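 active = lipid droplet intensity inhibited by at least 50%, with more than 500 cells counted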
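Assay system: AML12 mouse liver cells | Compound: 6.5 µM single-point dosing | Schedule: Overnight exposure | Technique: Fluorescence imaging, 20x objective, two fields per well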
HSF1 inh: HSF1 inhibition | AID 2098 | NIH3T3-HGL HSE-luciferase, MG132-induced, luminescence 8 h; active compounds read low | activity change, negative = inhibition, % at 7.5 µM (by protocol) | 300,000 compounds, 0.77% hits;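 active = more than half of replicate wells show activity change below -50%, luminescence cut by over half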;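 also: luciferase reports HSF-1 transcriptional activity via heat shock element; 0% = median of DMSO wells and -100% = zero luminescence signal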
Lipid drop inh: hepatic lipid droplet formation inhibition, confirmed; AML12 mouse hepatocytes, BODIPY lipid droplet imaging; droplets induced with 100 µM oleic acid; shares compounds with Lipid droplet; 870 compounds, 65% hits; inhibition, % at 5.2 µM;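 active = inhibition of lipid droplet metric at least 50%, with more than 300 cells in each of four replicates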;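 also: plate controls were DMSO with oleic acid for no effect and 5 µM Triacsin-C for full effect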
AML12 tox img: counter-screen for cytotoxicity in AML12 mouse hepatocytes | 870 compounds, 3% hits | z-score at 5 µM | DAPI nuclear morphology cytotoxicity imaging; active compounds read high; cells fed 100 µM oleate overnight | shares compounds with Lipid droplet; in the data active = z-score above about 6.3;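 also: compound exposure lasted overnight at 37 °C before fixation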
AML12 tox conf: AML12 hepatocyte cytotoxicity, confirmed; 530 tested, under 10 active; AML12 mouse hepatocyte viability, ATP luminescence; cells loaded with 100 µM oleic acid; shares compounds with Lipid droplet; AID 463219; cytotoxicity, % at 50 µM;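 active = cytotoxicity above 50% in each of four replicates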;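 also: compound exposure lasted overnight at 37 °C before the ATP read; 0% = DMSO-treated cells and 100% = wells with no cells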
An asterisk follows results filed as active; x = not tested or not shown.

SMILES	NS3 helicase inh	HSP90 inh	HSF-1 act	Lipid droplet	HSF1 inh	Lipid drop inh	AML12 tox img	AML12 tox conf
O=C(NC(=S)Nc1ccccn1)c1ccc(-c2ccccc2)cc1	1.8	8.2	-1.6	94.0*	-8.5	16.0	-0.622	x
COc1ccc(OC)c(NC(=O)Cc2c(C(=O)O)n(C)c3ccccc23)c1	7.0	0.3	-4.5	x	-6.4	x	x	x
CCN(CC)C(=O)CSc1nc2cc3c(cc2c(=O)n1CCCC(=O)NCc1ccc(OC)cc1)OCO3	10.9	3.0	8.5	-47.0	3.5	x	x	x
Nc1c(S(=O)(=O)c2cccs2)c2nc3ccccc3nc2n1CCc1ccccc1	-1.1	5.9	30.2	x	13.9	x	x	x
CCCN1C(=O)/C(=C/c2c(N3CCNC(=O)C3CC(=O)OCC)nc3c(C)cccn3c2=O)SC1=S (centres undefined)	-0.5	-1.1	-40.1	74.0*	-39.6	58.1*	0.065	x
CCN1C(=O)/C(=C/C=C2/Sc3ccc4ccccc4c3N2CCO)SC1=S	6.4	0.7	-1.5	76.8*	-3.0	19.4	-0.306	x
CN1CC(=O)Nc2ccc([N+](=O)[O-])cc2C1=O	1.2	-3.6	-7.6	91.4*	-5.2	25.7	-1.22	x
O=C(NCc1ccccc1)C(c1ccccc1)N(C(=O)c1csnn1)C1CCCC1 (centres undefined)	-8.1	-1.6	0.5	40.0	-2.7	x	x	x
CCOC(=O)/C(C#N)=C\C1=C(N2CCOCC2)CC(C)(C)OC1	7.9	0.7	2.9	18.2	-2.8	x	x	x
COc1ccc(/C=C/C(=O)NC(=S)N2CCN(c3ccccn3)CC2)cc1OC	2.3	2.6	4.0	9.3	-7.0	x	x	x
O=C(Cc1coc2ccc3ccccc3c12)NC1CCCc2ccccc21 (centres undefined)	-11.9	0.9	64.9*	51.9*	34.6	91.4*	0.157	18.8
O=C(CCNC(=O)C1CCN(S(=O)(=O)c2ccccc2)CC1)NCCc1cccc(F)c1	19.4	-0.8	-0.2	54.3*	4.7	27.3	-0.145	x
CC1CCN(c2oc(-c3cccc4ccccc34)nc2C#N)CC1	4.3	-0.2	28.9	0.0	3.0	x	x	x
CCn1cc(CCCC(=O)NCc2cccc(OC)c2)c2ccccc21	16.2	2.6	-0.7	79.9*	1.7	87.5*	-0.143	7.2
CC1=CC(C)(C)N2C(=O)C3(NCCc4c3[nH]c3ccccc43)c3cccc1c32 (centres undefined)	-5.0	0.9	0.5	62.1*	7.2	104.7*	0.511	12.4
O=C(O)c1ccc2c(c1)C(=O)N(c1cccc(S(=O)(=O)Nc3cccc(C(F)(F)F)c3)c1)C2=O	-24.5	3.8	-2.2	3.7	-8.0	x	x	x
CCOc1ccc(CCNC(=O)COC(=O)c2cc(OC)cc(OC)c2)cc1OCC	-4.8	-4.5	5.3	61.0*	-4.2	94.4*	-0.869	7.2
O=C(NCCc1nc2ccccc2[nH]1)c1ccco1	2.6	3.0	-11.6	x	-5.0	x	x	x
O=C(CN(CCc1ccccc1)C(=O)c1csnn1)NCc1ccc(F)cc1	7.9	5.5	19.3	-3.3	5.9	x	x	x
CC(C)C(C)NC(=O)CSc1nc2scc(-c3ccco3)c2c(=O)n1-c1ccccc1 (centres undefined)	2.5	-2.7	21.6	59.8*	15.3	31.7	-0.739	x
CCOc1ccc(CCNC(=O)c2cc3sc(Cl)cc3n2C)cc1OCC	0.3	-2.3	18.8	88.9*	6.7	106.8*	0.666	4.5
CC(=O)Oc1ccc(-c2nc3ccccc3c(=O)o2)cc1	4.5	3.0	7.8	17.8	-7.0	x	x	x
CC(C)CCNC(=O)c1ccc2c(c1)N(C)C(=O)c1ccccc1S2	-2.3	-6.8	-1.3	87.1*	1.6	86.9*	0.815	x
CCc1nc(SCC(=O)Nc2ccc(F)cc2)c2c(=O)n(C)c(=O)n(C)c2n1	-9.6	6.4	2.5	6.4	-0.7	x	x	x
CCN1C(c2ccccc2)=C(c2ccccc2)S/C1=C\C=C1/SC(=S)N(C)C1=O	9.2	1.1	2.1	x	0.1	x	x	x
CCNC(=S)NNC(=S)NCc1ccccc1	-11.5	-3.3	9.9	2.2	-6.2	x	x	x
